Active and inactive are the calls of the source. No cut-off for these calls is given here.
Columns and labels:
[1] = tested on: Hepatocyte; experiment: Inhibition of cholesterol synthesis in rat hepatocyte; type: functional, cell-based
[2] = target: T1, 3-hydroxy-3-methylglutaryl-coenzyme A reductase (Homo sapiens, UniProt P04035); experiment: Inhibition of HMG-CoA reductase
T1 sequence (P04035 whole entry): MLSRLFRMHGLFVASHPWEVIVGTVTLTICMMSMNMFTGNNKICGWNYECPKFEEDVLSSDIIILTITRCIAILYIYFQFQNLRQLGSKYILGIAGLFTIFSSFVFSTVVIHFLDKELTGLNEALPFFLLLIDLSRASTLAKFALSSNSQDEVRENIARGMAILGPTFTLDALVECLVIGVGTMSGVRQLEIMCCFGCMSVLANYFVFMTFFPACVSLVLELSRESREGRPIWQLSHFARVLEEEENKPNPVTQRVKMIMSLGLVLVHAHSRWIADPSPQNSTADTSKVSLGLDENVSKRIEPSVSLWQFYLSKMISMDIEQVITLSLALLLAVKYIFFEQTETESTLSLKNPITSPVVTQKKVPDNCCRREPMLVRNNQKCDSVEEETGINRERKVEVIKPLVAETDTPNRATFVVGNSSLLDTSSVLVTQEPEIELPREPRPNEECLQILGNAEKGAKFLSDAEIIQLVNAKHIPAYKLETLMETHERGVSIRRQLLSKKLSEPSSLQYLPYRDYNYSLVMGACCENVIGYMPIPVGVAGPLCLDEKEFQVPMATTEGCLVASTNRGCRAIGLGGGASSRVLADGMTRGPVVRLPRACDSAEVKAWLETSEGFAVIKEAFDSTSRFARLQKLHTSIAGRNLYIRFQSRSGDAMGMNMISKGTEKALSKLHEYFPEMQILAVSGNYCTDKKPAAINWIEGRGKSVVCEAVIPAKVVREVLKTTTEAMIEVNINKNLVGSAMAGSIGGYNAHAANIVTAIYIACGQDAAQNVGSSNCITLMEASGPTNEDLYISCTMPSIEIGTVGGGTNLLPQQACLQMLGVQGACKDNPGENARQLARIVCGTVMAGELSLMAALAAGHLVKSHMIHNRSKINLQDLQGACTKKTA

[3] = tested on: Mus musculus; experiment: Inhibition of acute cholesterol synthesis in mouse at 1 mg/kg; type: functional; settings: for inhibition in vivo at 1 mg/kg: read-out: Inhibition
[4] = Inhibition of cholesterol synthesis in rat myocyte; type: functional, cell-based; settings: Ventricular myocyte
[5] = Reduction in LDL cholesterol on cholestyramine-primed hamster serum at 10 mg/kg, po after 7 days; type: functional; parameters: scale not given: the % may be the effect or the level left
Summary of the method: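 Cholestyramine-primed hamsters were dosed orally at 10 mg/kg once daily for 7 days. At the end of treatment, serum LDL-C was measured and percent reduction calculated against an untreated control group.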

[6] = Reduction in LDL cholesterol on cholestyramine-primed orally dosed hamster plasma after 7 days; type: functional; settings: Cricetulus griseus, po, 168 h
Summary of the method: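 Cholestyramine-primed hamsters were dosed orally once daily for 7 days at 0.1, 0.5, 1, 5, 10 or 50 mg/kg (separate groups, n = 10 each). Animals were sacrificed 2 h after the final dose and plasma LDL measured. Results are mean ± SEM percent change from control, with ED50 derived from the dose–response.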

IC50 [2] | IC50 [4] | Structure (SMILES) | IC50 [1] | inhibition in vivo at 1 mg/kg [3] | Activity [5] | ED50 [6] | inhibition [3]
0.6 nM | 3230 nM | Cc1cc(CNC(=O)c2c(-c3ccccc3)c(-c3ccc(F)cc3)c(CC[C@@H](O)C[C@@H](O)CC(=O)O)n2C(C)C)nn1C | 0.9 nM | 19% | – | – | –
0.8 nM | 44 nM | CC(C)n1c(CC[C@@H](O)C[C@@H](O)CC(=O)O)c(-c2ccc(F)cc2)c(-c2ccccc2)c1C(=O)NCc1ccccc1 | 0.3 nM | 46% | – | – | –
2.9 nM | 1790 nM | CC(C)n1c(CC[C@@H](O)C[C@@H](O)CC(=O)O)c(-c2ccc(F)cc2)c(-c2ccccc2)c1C(=O)Nc1ccc(S(N)(=O)=O)cc1 | 0.3 nM | 32% | – | – | –
0.3 nM | 684 nM | CC(C)n1c(CC[C@@H](O)C[C@@H](O)CC(=O)O)c(-c2ccc(F)cc2)c(-c2ccccc2)c1C(=O)Nc1ccc(C(N)=O)cc1 | 0.1 nM | 45% | – | – | –
1.2 nM | 3100 nM | CC(C)n1c(CC[C@@H](O)C[C@@H](O)CC(=O)O)c(-c2ccc(F)cc2)c(-c2ccccc2)c1C(=O)NCc1cccc(C(N)=O)c1 | 0.1 nM | 22% | – | – | –
1.8 nM | 229 nM | CC(C)n1c(CC[C@@H](O)C[C@@H](O)CC(=O)O)c(-c2ccc(F)cc2)c(-c2ccccc2)c1C(=O)Nc1ccccc1 | 1 nM | 57% | – | – | –
0.8 nM | 310 nM | COc1ccc(CNC(=O)c2c(-c3ccccc3)c(-c3ccc(F)cc3)c(CC[C@@H](O)C[C@@H](O)CC(=O)O)n2C(C)C)cc1 | 0.4 nM | 52% | – | – | –
15 nM | 1930 nM | CC(C)NC(=O)c1c(-c2ccccc2)c(-c2ccc(F)cc2)c(CC[C@@H](O)C[C@@H](O)CC(=O)O)n1C(C)C | 1.6 nM | 73% | – | – | –
3.1 nM | 250 nM | CC(C)c1nc(N(C)S(C)(=O)=O)nc(-c2ccc(F)cc2)c1/C=C/[C@@H](O)C[C@@H](O)CC(=O)O [ROSUVASTATIN] | 0.27 nM | 82% | -25% | – | –
6.6 nM | 50 nM | COc1cccc(NC(=O)c2c(-c3ccc(F)cc3)c(-c3ccc(F)cc3)c(CC[C@@H](O)C[C@@H](O)CC(=O)O)n2C(C)C)c1 | 0.3 nM | 54% | – | – | –
1.4 nM | 1110 nM | CC(C)n1c(CC[C@@H](O)C[C@@H](O)CC(=O)O)c(-c2ccc(F)cc2)c(-c2ccccc2)c1C(=O)Nc1ccc(C(=O)N(C)C)cc1 | 0.7 nM | 10% | – | – | –
1.2 nM | 6520 nM | CC(C)n1c(CC[C@@H](O)C[C@@H](O)CC(=O)O)c(-c2ccc(F)cc2)c(-c2ccccc2)c1C(=O)NCc1ccc(C(=O)N(C)C)cc1 | 4.9 nM | 38% | – | – | –
1.8 nM | 130 nM | COc1cccc(CNC(=O)c2c(-c3ccccc3)c(-c3ccc(F)cc3)c(CC[C@@H](O)C[C@@H](O)CC(=O)O)n2C(C)C)c1 | 0.1 nM | – | – | – | –
0.4 nM | 626 nM | CC(C)n1c(CC[C@@H](O)C[C@@H](O)CC(=O)O)c(-c2ccc(F)cc2)c(-c2ccccc2)c1C(=O)Nc1ccc(O)cc1 | 0.5 nM | 48% | – | – | –
– | 145 nM | CC(C)n1c(CC[C@@H](O)C[C@@H](O)CC(=O)O)c(-c2ccc(F)cc2)c(-c2ccc(F)cc2)c1C(=O)Nc1ccccc1 | 0.4 nM | 75% | – | – | –
3 nM | 2450 nM | CC(C)n1c(CC[C@@H](O)C[C@@H](O)CC(=O)[O-])c(-c2ccc(F)cc2)c(-c2ccccc2)c1C(N)=O.[Na+] | 0.6 nM | 85% | -11% | – | –

IC50 [2] | IC50 [4] | Structure (SMILES) | IC50 [1] | inhibition in vivo at 1 mg/kg [3] | Activity [5] | ED50 [6] | inhibition [3]
0.7 nM | 524 nM | CC(C)n1c(CC[C@@H](O)C[C@@H](O)CC(=O)O)c(-c2ccc(F)cc2)c(-c2ccc(F)cc2)c1C(=O)Nc1cccc(O)c1 | 1.2 nM | 22% | – | – | –
0.2 nM | 650 nM | CC(C)n1c(CC[C@@H](O)C[C@@H](O)CC(=O)O)c(-c2ccc(F)cc2)c(-c2ccccc2)c1C(=O)NCc1ccc(C#N)cc1 | 0.7 nM | 47% | – | – | –
3.4 nM | 10400 nM | Cc1cnc(CNC(=O)c2c(-c3ccccc3)c(-c3ccc(F)cc3)c(CC[C@@H](O)C[C@@H](O)CC(=O)O)n2C(C)C)[nH]1 | 0.5 nM | 11% | – | – | –
12 nM | 2270 nM | CCNC(=O)c1c(-c2ccccc2)c(-c2ccc(F)cc2)c(CC[C@@H](O)C[C@@H](O)CC(=O)[O-])n1C(C)C.[Na+] | 0.7 nM | 76% | -24% | 3 mg/kg | –
3.8 nM | 2780 nM | CC(C)n1c(CC[C@@H](O)C[C@@H](O)CC(=O)[O-])c(-c2ccc(F)cc2)c(-c2ccccc2)c1C(=O)NC1CC1.[Na+] | 2 nM | 70% | -24% | – | –
0.8 nM | 472 nM | CC(C)n1c(CC[C@@H](O)C[C@@H](O)CC(=O)O)c(-c2ccc(F)cc2)c(-c2ccccc2)c1C(=O)NCc1ccccn1 | 0.1 nM | 39% | – | – | –
2.6 nM | 10400 nM | Cc1cc(CNC(=O)c2c(-c3ccccc3)c(-c3ccc(F)cc3)c(CC[C@@H](O)C[C@@H](O)CC(=O)O)n2C(C)C)n[nH]1 | 0.5 nM | – | – | – | –
– | 150 nM | CCC(C)(C)C(=O)O[C@H]1C[C@@H](C)C=C2C=C[C@H](C)[C@H](CC[C@@H]3C[C@@H](O)CC(=O)O3)[C@H]21 [SIMVASTATIN] | 1.3 nM | – | – | – | –
0.3 nM | 12600 nM | CC(C)n1c(CC[C@@H](O)C[C@@H](O)CC(=O)O)c(-c2ccc(F)cc2)c(-c2ccccc2)c1C(=O)Nc1ccc(C(=O)O)cc1 | 0.1 nM | – | – | – | inactive
0.7 nM | 211 nM | COCc1ccc(CNC(=O)c2c(-c3ccccc3)c(-c3ccc(F)cc3)c(CC[C@@H](O)C[C@@H](O)CC(=O)O)n2C(C)C)cc1 | 1.5 nM | – | – | – | –
8.8 nM | 5300 nM | CNC(=O)c1c(-c2ccccc2)c(-c2ccc(F)cc2)c(CC[C@@H](O)C[C@@H](O)CC(=O)[O-])n1C(C)C.[Na+] | 1.2 nM | 83% | -12% | – | –
20 nM | 1580 nM | CC(C)n1c(CC[C@@H](O)C[C@@H](O)CC(=O)O)c(-c2ccc(F)cc2)c(-c2ccccc2)c1C(=O)N(C)C | 0.9 nM | 85% | – | – | –
0.3 nM | 549 nM | CC(C)n1c(CC[C@@H](O)C[C@@H](O)CC(=O)O)c(-c2ccc(F)cc2)c(-c2ccc(F)cc2)c1C(=O)Nc1cccc(C(=O)N(C)C)c1 | 0.2 nM | 20% | – | – | –
2.2 nM | 7920 nM | CC(C)n1c(CC[C@@H](O)C[C@@H](O)CC(=O)O)c(-c2ccc(F)cc2)c(-c2ccccc2)c1C(=O)NCc1ccc(C(=O)O)cc1 | 0.1 nM | 7% | – | – | –
1.5 nM | 1010 nM | Cc1csc(CNC(=O)c2c(-c3ccccc3)c(-c3ccc(F)cc3)c(CC[C@@H](O)C[C@@H](O)CC(=O)O)n2C(C)C)n1 | 1.5 nM | 33% | – | – | –
